Source: ChEMBL document CHEMBL1671709, “Small-molecule screening using a whole-cell viral replication reporter gene assay identifies 2-{[2-(benzoylamino)benzoyl]amino}-benzoic acid as a novel antiadenoviral compound” (Antimicrob Agents Chemother, 2010)
pEC50: −log10 of the molar value. Active and inactive are the calls of the source. The rule behind the calls is not given here.

Columns and labels:
[1] = system: Human adenovirus 5; assay: Antiviral activity against Human adenovirus type 5 infected in human A549 cells assessed as inhibition of viral replication by QPCR at 15 uM after 24 hrs; type: functional, organism-based
Method in brief: (§1)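 A549 cells (~10^5/well) seeded the day before; compound (0.5–15 µM) and 1 pg Ad virions per cell added together in DMEM with 1% FBS, final DMSO <1%. After 24 h at 37 °C, 5% CO2, cells harvested and DNA extracted. Viral genomes quantified by real-time PCR against Ad5 DNA standard curves, normalized to cellular RNase P. EC50 taken as 50% inhibition of replication; three independent duplicate experiments.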

[2] = system: Human adenovirus 5; assay: Antiviral activity against Human adenovirus type 5 infected in human A549 cells assessed as inhibition of viral replication by QPCR at 5 uM after 24 hrs; type: functional, organism-based; method in brief: as §1
[3] = system: Human adenovirus 5; assay: Antiviral activity against Human adenovirus type 5 F2853-5b infected in A549 cells assessed as inhibition of DNA replication by QPCR assay; type: functional, organism-based; settings: Human mastadenovirus C
Method in brief: (§2)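 A549 cells (about 10^5/well) were seeded the day before. Compound (0.5–15 µM, DMSO <1%) and 1 pg virions/cell were added together in DMEM with 1% FBS and held 24 h at 37°C. DNA was then extracted and viral genomes counted by TaqMan QPCR (AdDF probe, Ad5 or Ad11 DNA standards 5–5×10^5 copies), normalized to RNase P. EC50 is the 50% replication inhibition point, from at least two independent duplicate experiments.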

[4] = Antiviral activity against Human adenovirus type 11p slobitski infected in A549 cells assessed as inhibition of DNA replication by QPCR assay; type: functional, cell-based, Human adenovirus 11p; settings: Human mastadenovirus B; method in brief: as §2
[5] = system: A549; assay: Antiviral activity against Human adenovirus type 11p in human A549 cells harboring green fluorescent protein-expressing RCAd11pGFP vector assessed as inhibition of RCAd11pGFP genome expression; type: functional, cell-based; settings: Human adenovirus 11p
[6] = Cytotoxicity against human Fibroblast cells assessed as dead cells at 15 uM after 24 hrs using PI by FACS analysis; type: cell-based
[7] = system: Human adenovirus 5; assay: Antiviral activity against Human adenovirus type 5 F2853-5b infected in human A549 cells assessed as inhibition of hexon protein expression after 24 hrs using propidium iodide by FACS analysis; type: functional, organism-based; settings: in the assay text read “using anti-hexon monoclonal antibody” for “using propidium iodide”
Method in brief: (§3)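 A549 cells (~2×10^5) seeded the day before. Compound (5 and 15 µM) added together with virus, 1 pg Ad5 or 0.5 pg Ad11p virions per cell, in DMEM with 1% FBS, DMSO <1%. After 24 h at 37 °C cells fixed in 2% paraformaldehyde and permeabilized with saponin. Stained with anti-hexon mouse monoclonal then Alexa Fluor 488 anti-mouse; read by flow cytometry. Two independent duplicate experiments.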

[8] = system: A549; assay: Antiviral activity against Human adenovirus type 11p slobitski infected in human A549 cells assessed as inhibition of hexon protein expression after 24 hrs using propidium iodide by FACS analysis; type: functional, cell-based; settings: Human adenovirus 11p, in the assay text read “using anti-hexon monoclonal antibody” for “using propidium iodide”; method in brief: as §3
[9] = system: Human adenovirus 5; assay: Antiviral activity against Human adenovirus type 5 infected in human A549 cells assessed as inhibition of viral replication by QPCR after 24 hrs; type: functional, organism-based; settings: Human mastadenovirus C, A549, 24 h; method in brief: as §1
[10] = Antiviral activity against Human adenovirus type 41 Tak infected in A549 cells assessed as inhibition of DNA replication by QPCR assay; type: functional, cell-based, Human adenovirus 41; settings: Human mastadenovirus F; method in brief: as §2
[11] = system: K562; assay: Cytotoxicity against human K562 cells assessed as dead cells at 15 uM after 24 hrs using PI by FACS analysis; type: cell-based; settings: k562, 24 h
Method in brief: (§4)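 A549 cells (2×10^5) seeded the day before in DMEM with 1% FBS; K562 cells (200,000) in RPMI 1640 with 5% FBS added just before compound. Compound at 5 and 15 µM, DMSO <1%, 24 h at 37 °C, 5% CO2. Cells washed, resuspended in PBS with 1 µg propidium iodide; dead cells counted by flow cytometry. Two independent duplicate experiments.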

[12] = system: A549; assay: Inhibition of [35S]-labeled Human adenovirus type 11p slobitski binding to human A549 cells at 15 uM; type: functional, cell-based; settings: Human adenovirus 11p
Method in brief: (§5)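 A549 cells detached with 0.05% EDTA, allowed to recover 1 h, then suspended in PBS with 1% FBS and 0.01% NaN3 (200,000/well) on ice. Compound at 5 and 15 µM final, DMSO <1%, plus 5 pg 35S-labeled Ad5 or Ad11p virions per cell, rocked 1 h on ice. Cells washed three times; bound radioactivity counted by liquid scintillation. Three independent duplicate experiments.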

[13] = system: Human adenovirus D37; assay: Antiviral activity against Human adenovirus type 37 1477 infected in A549 cells assessed as inhibition of DNA replication by QPCR assay; type: functional, organism-based; settings: Human mastadenovirus D, 1477, A549; method in brief: as §2
[14] = system: A549; assay: Cytotoxicity against human A549 cells assessed as dead cells at 15 uM after 24 hrs using PI by FACS analysis; type: cell-based; settings: a549, 24 h; method in brief: as §4
[15] = system: Human adenovirus 5; assay: Inhibition of [35S]-labeled Human adenovirus type 5 F2853-5b binding to human A549 cells at 15 uM; type: functional, organism-based; method in brief: as §5
[16] = Selectivity index, ratio of CC50 for human A549 cells to EC50 for Human adenovirus type 11p; type: toxicity, cell-based; settings: read-out: Selectivity Index
Method in brief: (§6)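 About 50,000 A549 cells seeded the day before; compound titrated in DMEM with 1% FBS for 24 h. XTT then added and incubated 2 h at 37 °C, with absorbance read at 450 nm. CC50 is the concentration leaving 50% of cells viable. Selectivity index is CC50 divided by the QPCR EC50 for each virus. Three independent duplicate experiments.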

[17] = Selectivity index, ratio of CC50 for human A549 cells to EC50 for Human adenovirus type 5; type: toxicity, cell-based; settings: read-out: Selectivity Index; method in brief: as §6
[18] = Antiviral activity against Human adenovirus type 11p in human K562 cells harboring green fluorescent protein-expressing RCAd11pGFP vector assessed as inhibition of RCAd11pGFP genome expression at 50 uM relative to untreated control; type: functional, Human adenovirus 11p; settings: Human mastadenovirus B
Method in brief: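 Single-point screen done once in K562 cells (50,000/well) in phenol-red-free RPMI with 5% FBS, with RCAd11pGFP at 1 pg/cell. Compound was at 50 µM final, from a 5 mM DMSO stock. Each plate held six DMSO-only uninfected wells and six infected DMSO wells. After 24 h at 37°C in 5% CO2, GFP fluorescence was read at 485 nm, then MTT viability.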

[19] = Antiviral activity against Human adenovirus type 11p infected in human A549 cells assessed as inhibition of viral replication by QPCR after 24 hrs; type: functional, cell-based, Human adenovirus 11p; settings: Human mastadenovirus B, A549, 24 h; method in brief: as §1
[20] = Cytotoxicity against human A549 cells by XTT assay; type: cell-based; method in brief: as §6
[21] = Antiviral activity against Human adenovirus type 4 RI-67 infected in A549 cells assessed as inhibition of DNA replication by QPCR assay; type: functional, cell-based, Human adenovirus 4; settings: Human mastadenovirus E, RI-67, A549; method in brief: as §2
[22] = Antiviral activity against Human adenovirus type 31 1315/63 infected in A549 cells assessed as inhibition of DNA replication by QPCR assay; type: functional, cell-based, Human adenovirus 31; settings: Human mastadenovirus A, 1315/63, A549; method in brief: as §2
[23] = Cytotoxicity against human K562 cells assessed as viable cells after 24 hrs by MTT assay; type: cell-based; settings: read-out: Activity
Method in brief: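 K562 cells (50,000/well) in phenol-red-free RPMI with 5% FBS, compound at 50 µM final (serial 25–0.78 µM in triplicate for dose-response), 24 h at 37 °C, 5% CO2, after the GFP fluorescence read. MTT added for 2 h, formazan dissolved in acidic isopropanol/Triton X-100, absorbance at 570 nm.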

[24] = Antiviral activity against Human adenovirus type 11p in human K562 cells harboring green fluorescent protein-expressing RCAd11pGFP vector assessed as inhibition of RCAd11pGFP genome expression; type: functional, cell-based, Human adenovirus 11p; settings: Human mastadenovirus B
Method in brief: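 K562 cells (50,000/well) in phenol-red-free RPMI with 5% FBS, infected with RCAd11pGFP at 1 pg/cell. The 5 mM DMSO stock was diluted 1:1 serially from 25 to 0.78 µM, with final DMSO <1%, run in triplicate.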

## O=C(Nc1ccccc1C(=O)O)c1ccccc1
[1]
  inhibition: inactive
[2]
  inhibition: inactive

## Nc1ccn(C[C@@H](CO)OCP(=O)(O)O)c(=O)n1 [CIDOFOVIR]
[3]
  pEC50: 4.70
[4]
  pEC50: 4.78

## O=C(Nc1ccccc1C(=O)Nc1ccccc1C(=O)O)c1ccccc1
[5]
  inhibition: Active
[3]
  pEC50: 5.43
[1]
  inhibition: Active
[6]
  Activity: < 2%
[7]
  inhibition: Dose-dependent effect
[8]
  inhibition: Dose-dependent effect
[9]
  pEC50: 5.43
[10]
  pEC50: 5.62
[4]
  pEC50: 5.54
[2]
  inhibition: Active
[11]
  Activity: < 2%
[12]
  inhibition: inactive
[13]
  pEC50: 5.33
[14]
  Activity: < 2%
[15]
  inhibition: inactive
[16]
  selectivity ratio: 68
[17]
  selectivity ratio: 54
[18]
  inhibition at 50 µM: 100%
[19]
  pEC50: 5.54
[20]
  CC50: 199 µM
[21]
  pEC50: 5.44
[22]
  pEC50: 5.41
[23]
  viability at 24 h: 100%
[24]
  pEC50: 4.54

## O=C(Nc1ccccc1C(=O)Nc1ccccc1C(=O)Nc1ccccc1C(=O)O)c1ccccc1
[1]
  inhibition: inactive
[2]
  inhibition: inactive
